Screening data deposited in PubChem BioAssay by several laboratories.
Compounds with a hit are over-represented: about 2.7% of the library has one in this group of screens.
RAM inhibit – inhibitors of the yeast RAM network; S. cerevisiae dse1pr::URA3 reporter, 5-FOA growth OD615, 2 d; analog-sensitive cbk1-as2 kinase mutant strain; inhibition, % at 50 µM; 190,000 compounds, 1.8% hits; AID 868;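 active = inhibition above a set limit, 3 SD over mean compound inhibition, cut at about 8.4% in these data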;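 note: inhibition rescues growth on 5-FOA so higher OD means more RAM inhibition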
Yeast lifespan up – yeast lifespan extension; inhibition of the nicotinamide effect, % at 10 µM; S. cerevisiae growth with nicotinamide, OD615; deaD strain in restrictive glucose medium; 130,000 compounds, 0.68% hits;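 active = inhibition above a set limit, placed 3 SD over the median of all compounds, cut at about 26% in these data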
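Assay system: DeaD-strain S. cerevisiae. Medium: CSMM-D glucose medium, restrictive. Reagent: nicotinamide, 1.5 mM, co-present with compound. Compound: 10 µM single point, 0.25% DMSO. Schedule: culture preincubation 4 h, compound exposure 48 h, both 30 °C. Detection: absorbance at 615 nm.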
Yeast growth inh – yeast BB579 growth reduction in restrictive medium; 140,000 compounds, 0.51% hits; inhibition, % at 10 µM; AID 804; S. cerevisiae BB579 growth, OD615, 48 h;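 active = inhibition above a set limit, 3 SD over the mean compound inhibition, cut at about 44% in these data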
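Assay system – yeast BB579 (DeaD) · Dosing – single compound dose of 10 µM, 0.25% DMSO final · Detection – OD615 turbidity measurement · Buffer or medium – CSMM-D restrictive synthetic medium containing dextrose (glucose) · Benchmarks – positive control amphotericin B 10 µg/mL · Incubation – 48 h exposure, 30 °C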
SDO1 yeast rescue – compounds rescuing growth of sdo1-depleted yeast, bone marrow failure model. S. cerevisiae sdo1-depleted JHY4D growth rescue, OD600 30 h; stronger effect = higher value; pdr5 snq2 efflux-pump mutant strain. 140,000 compounds, 0.21% hits. z-score at 10 µM;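 active = z-score above 3 at both the 24 hr and the 30 hr optical density reads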
Numbers stand for hits; - = inactive; . = not tested or not shown.

SMILES	RAM inhibit	Yeast lifespan up	Yeast growth inh	SDO1 yeast rescue
CCc1sc(N(C(=O)Cc2ccccc2)c2ccccc2)nc1-c1ccccc1	11.2	-	-	-
CCOC(=O)N1CCN(C(=O)CSc2ccc3nnc(-c4cccnc4)n3n2)CC1	-	.	.	.
Cc1c(C)c2ccc(OS(C)(=O)=O)c(C)c2oc1=O	-	-	-	-
COc1ccccc1C(=O)Oc1cc(N)n(S(=O)(=O)c2ccc(C)cc2)n1	-	45	-	-
CSC1=NSC2=NC(=O)/C(=C\c3cccs3)C(=N)N12	-	43	-	-
COc1cc(/C=C2/S/C(=N/S(=O)(=O)c3ccccc3)NC2=O)c([N+](=O)[O-])cc1OC	9.4	-	-	-
CN(C)CCNCCCOc1ccccc1-c1ccccc1	-	.	.	.
CCCCOc1ccc(C(=O)NNC(=S)NC(=O)CC)cc1	-	-	48.4	-
CCOC(=O)C1CCCN(c2oc(-c3ccc(OC)cc3)nc2C#N)C1 (stereo not given)	8.8	.	.	.
NS(=O)(=O)c1ccc(NC(=O)COC(=O)COc2ccc(Cl)cc2)cc1	-	.	.	.
CCC1(C)Cc2ccccc2-c2nc3n(c(=O)c21)CCCCC3 (stereo not given)	-	-	-	-
CCCNC(=O)CS(=O)(=O)Cc1nc(-c2cccc(OC)c2)oc1C	-	-	-	-
COC(=O)CCCCC1SCC(NC(=O)c2ccccc2)C1=O (stereo not given)	-	.	.	.
Cc1ccccc1OCC(=O)N1N=C(C(F)(F)F)CC1(O)C(C)(C)C (stereo not given)	9.2	.	-	-
Oc1c(Cl)cc(Cl)cc1C=Nc1ccccc1N1CCCC1	-	28.3	-	-
O=c1c2c(nc3n1CCCCC3)-c1ccccc1CC21CCCCC1	9.9	.	-	-
COn1c(SCC(N)=O)nc2ccccc2c1=O	-	-	-	-
CCCCOc1ccc(C(=O)N/C(=C\c2cccc([N+](=O)[O-])c2)C(=O)OC(C)C)cc1	8.8	-	-	-
Cc1ccc(-c2noc(CCC(=O)NCCN3CCN(Cc4ccccc4)CC3)n2)cc1	-	-	-	-
CC1(C)Oc2ccccc2OC1(O)c1ccc2ccccc2n1 (stereo not given)	-	-	-	-
Cn1cccc1C(=O)NC(=O)CSc1cccc[n+]1[O-]	-	-	95.1	-
COc1cc(NC(=O)CSc2nccc(C)n2)c(C(=O)O)cc1OC	-	-	-	-
Cc1nnc(C)n1N	-	.	.	.
Cc1ccc(O)c(-c2cc(C(=O)Nc3ccc(S(=O)(=O)N4CC(C)OC(C)C4)cc3)[nH]n2)c1 (stereo not given)	8.9	-	-	-
CCC(C)OC(=O)C1C(c2ccccc2)C(C(=O)O)C1c1ccccc1 (stereo not given)	-	37.4	-	-
SMILES	RAM inhibit	Yeast lifespan up	Yeast growth inh	SDO1 yeast rescue
CSc1nc(SCC(=O)NCc2ccco2)c2c3c(sc2n1)COC(C)(C)C3	-	-	-	-
CCCCOc1ccc(C(=O)N/C(=C\c2cccc([N+](=O)[O-])c2)C(=O)OCCC)cc1	-	-	-	-
Cn1nc(-c2ccc(C(=O)O)cc2)c2ccccc2c1=O	-	-	-	-
CC1CCCCC1NS(=O)(=O)c1ccc(-n2cnnn2)cc1 (stereo not given)	-	46	-	-
COc1ccc(NC(C)=O)cc1S(=O)(=O)N1CCN(C/C=C/c2ccccc2)CC1	-	.	.	.
Cc1ccc(-n2nnnc2SCc2nnc(-c3ccccc3Br)o2)cc1	10.1	-	-	-
Cc1c(NC(=O)c2nn3c(C(F)(F)F)cc(-c4ccccc4)nc3c2Br)c(=O)n(-c2ccccc2)n1C	8.6	-	-	-
CC1SC(=Nc2ccccc2)N(S(=O)(=O)c2ccccc2)C1=O (stereo not given)	-	-	-	-
Cc1onc(-c2ccccc2)c1C(=O)OCC(=O)NCc1ccc(F)cc1	8.5	.	.	.
CCCCCC1CC(CC(=O)NC(=S)Nc2ccc([N+](=O)[O-])cc2)C(=O)O1 (stereo not given)	10.5	.	-	-
Cc1ccc(-n2nnnc2SCC(=O)NC2CCCc3ccccc32)cc1 (stereo not given)	-	-	-	-
O=C1c2ccccc2C(=O)N1OCc1ccccc1	-	71.7	-	-
Cn1c(CN2CCN(C(=O)c3ccc(F)cc3)CC2)nc2cc([N+](=O)[O-])ccc21	-	-	-	-
COc1ccccc1S(=O)(=O)Cc1ccc(C(=O)N2CCN(c3ccccc3)CC2)o1	-	-	-	-
CCOc1ccc(NC(=O)CC2SC(=O)N(c3ccccc3)C2=O)cc1 (stereo not given)	-	.	.	.
COc1ccc(S(=O)(=O)N2CCC(C(=O)NCc3cccs3)CC2)cc1	-	.	.	.
COc1ccc(-c2cc(C(F)(F)F)nc(S(C)(=O)=O)n2)cc1	-	85	-	-
CC(=O)Cn1ncc(Br)c(Br)c1=O	9.9	.	.	.
CCc1ccccc1NC(=O)COc1cccc2ccc(C)nc12	-	-	-	-
CCOC(=O)c1ccc(-n2[nH]c(-c3ccccc3)cc2=O)cc1	9.6	-	96.9	-
CCn1nc(C)c(CNC(=O)CCc2nnc(Cc3c[nH]c4ccccc34)o2)c1C	-	.	.	.
CCOc1ccc(CN(CCC#N)C(=S)NC(=O)c2ccccc2)cc1	-	-	-	-
COc1ccccc1CCNC(=O)CSc1nnc2ccc(-c3ccncc3)nn12	-	.	.	.
COc1ccccc1C(=O)N/N=C/c1cnc2ccccc2n1	-	-	-	-
COc1ccc(C(=O)NCC(C)(C)SCc2c(C)cc(C)cc2C)cc1	9.3	-	-	-
SMILES	RAM inhibit	Yeast lifespan up	Yeast growth inh	SDO1 yeast rescue
CN(CCCN1CCOCC1)Cc1cn(C)nc1-c1ccccc1F	-	.	.	.
CCCCOc1ccccc1Cn1c(=O)oc2ccccc21	11.0	-	-	-
CCCS(=O)(=O)c1c(S(=O)(=O)CCC)c2ccc(C(N)=O)cn2c1C(=O)c1ccc(F)cc1	-	.	.	.
Oc1ccc(Cl)cc1C=Nc1ccccc1Br	-	-	-	-
Cc1oc(C(C)(C)C)cc1C(=O)Nc1cccc(/C=C/C(=O)O)c1	8.4	-	-	-
COc1ccc(Cl)cc1NC(=S)NCCSc1ccc(C)cc1	9.4	-	-	-
CCCC(=Nc1ccc(N)cc1)C1=C(O)C(C(=O)OC)C(C)(C)CC1=O (stereo not given)	-	44	-	-
CCC(C(=O)OCC(=O)Nc1ccc(Cl)c(S(=O)(=O)N(C)C)c1)c1ccccc1 (stereo not given)	10.3	-	-	-
O=C(O)CCC(=O)Nc1ccc(C(=O)OCC(=O)c2ccc(Cl)cc2Cl)cc1	8.7	.	.	.
O=C(c1ccccc1)c1nc2ccccc2n(CCCn2c(=O)c(C(=O)c3ccccc3)nc3ccccc32)c1=O	9.6	-	-	-
CCC(C(=O)OCC(=O)Nc1ccc(C(N)=O)cc1)c1ccccc1 (stereo not given)	-	.	.	.
O=C(CNC(=S)N(Cc1ccccc1)Cc1ccccc1F)NCCc1ccccc1	11.4	.	.	.
CCOc1ccc(C(=O)Nc2c3c(nn2-c2ccc(C)cc2)CS(=O)C3)cc1OCC (stereo not given)	9.6	-	-	-
COc1ccc2c(C)nc(Nc3nc(C)c(C)c(=O)[nH]3)nc2c1	-	-	59	-
CN1CCN(CCc2cn3ncc(C#N)c3nc2-c2ccc(F)cc2)CC1	11.3	.	.	.
